Test results as given in ChEMBL document CHEMBL2150980 (Eur J Med Chem, 2012).
pKi: −log10 of the molar value.

Columns and labels:
[1] = molecular target: T1, 5-hydroxytryptamine receptor 1A (Rattus norvegicus, UniProt P19327); assay: Displacement of [3H]-8-OH-DPAT from 5-HT1A receptor in rat hippocampal membranes after 30 mins by liquid scintillation counting; assay type: cell membranes, Hippocampus, Membrane
T1 sequence (P19327 whole entry): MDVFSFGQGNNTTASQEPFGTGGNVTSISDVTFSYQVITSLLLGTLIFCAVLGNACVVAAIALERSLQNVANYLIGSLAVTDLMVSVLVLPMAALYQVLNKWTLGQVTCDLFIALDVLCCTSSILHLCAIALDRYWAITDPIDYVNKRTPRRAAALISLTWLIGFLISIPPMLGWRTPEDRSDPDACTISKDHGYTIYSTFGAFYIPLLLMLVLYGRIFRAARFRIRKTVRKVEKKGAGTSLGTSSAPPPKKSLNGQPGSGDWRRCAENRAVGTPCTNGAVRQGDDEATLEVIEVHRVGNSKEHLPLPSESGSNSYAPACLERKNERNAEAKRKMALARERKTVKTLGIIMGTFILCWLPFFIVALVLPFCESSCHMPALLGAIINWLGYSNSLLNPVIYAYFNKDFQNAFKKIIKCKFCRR
Procedure, shortened: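 Crude rat hippocampal membranes in Tris-HCl 50 mM, pH 7.7, with pargyline and 4 mM CaCl2. […] Stopped by GF/B filtration, then scintillation counting. Ki from IC50 via Cheng–Prusoff; ≥3 experiments in triplicate.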

[2] = molecular target: T2, Alpha-1A adrenergic receptor (Homo sapiens, UniProt P35348); assay: Displacement of [3H]prazosin from human cloned alpha1A adrenoceptor expressed in CHO cell membranes after 30 mins by liquid scintillation counter
T2 sequence (P35348 whole entry): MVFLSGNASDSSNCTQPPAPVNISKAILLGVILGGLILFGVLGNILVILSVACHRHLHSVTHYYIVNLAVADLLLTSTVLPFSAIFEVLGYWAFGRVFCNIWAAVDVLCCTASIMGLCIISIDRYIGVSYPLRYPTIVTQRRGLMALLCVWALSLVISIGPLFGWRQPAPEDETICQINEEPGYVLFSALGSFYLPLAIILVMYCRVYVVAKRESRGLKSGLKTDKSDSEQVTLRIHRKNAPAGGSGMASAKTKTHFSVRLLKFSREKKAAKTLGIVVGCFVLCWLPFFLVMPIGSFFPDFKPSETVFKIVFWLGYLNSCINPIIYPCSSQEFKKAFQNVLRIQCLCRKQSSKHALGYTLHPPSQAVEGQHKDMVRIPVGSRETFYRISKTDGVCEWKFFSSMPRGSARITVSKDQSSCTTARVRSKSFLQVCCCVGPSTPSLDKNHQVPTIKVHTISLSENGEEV
Procedure, shortened: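 Membranes incubated 30 min at 25 °C with 0.5 nM [3H]-prazosin ± compound (0.3–1000 nM) in 50 mM buffer, pH 7.7, containing pargyline and 0.1% ascorbic acid. Unlabelled prazosin defined nonspecific binding. GF/B filtration, scintillation counting.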

pKi [1]	pKi [2]	SMILES
8.77	9.05	COc1cccc(OC)c1OCCNC[C@H]1COc2cccc(Cl)c2O1.Cl
9.00	8.66	COc1cccc(OC)c1OCCNC[C@H]1COc2cccc(O)c2O1.Cl
9.07	9.04	COc1cccc(OC)c1OCCNC[C@H]1COc2cccc(OC)c2O1.Cl
8.85	9.19	COc1cccc(OC)c1OCCNC[C@H]1COc2cccc(F)c2O1.Cl
7.54	7.62	COc1cccc(OC)c1OCCNC[C@H]1COc2c(OC)cccc2O1.Cl
